Reference: ChEMBL document CHEMBL3826928, “Incorporation of Phosphonate into Benzonaphthyridine Toll-like Receptor 7 Agonists for Adsorption to Aluminum Hydroxide” (J Med Chem, 2016)

Tests used:
Toll-like receptor 7 [1] = molecular target: T1, Toll-like receptor 7 (Homo sapiens, UniProt Q9NYK1); assay: Agonist activity at TLR7 in human PBMC assessed as induction of IL-6 secretion in supernatant after 18 hrs; conditions: read-out: EC50
T1 sequence (Q9NYK1 whole entry): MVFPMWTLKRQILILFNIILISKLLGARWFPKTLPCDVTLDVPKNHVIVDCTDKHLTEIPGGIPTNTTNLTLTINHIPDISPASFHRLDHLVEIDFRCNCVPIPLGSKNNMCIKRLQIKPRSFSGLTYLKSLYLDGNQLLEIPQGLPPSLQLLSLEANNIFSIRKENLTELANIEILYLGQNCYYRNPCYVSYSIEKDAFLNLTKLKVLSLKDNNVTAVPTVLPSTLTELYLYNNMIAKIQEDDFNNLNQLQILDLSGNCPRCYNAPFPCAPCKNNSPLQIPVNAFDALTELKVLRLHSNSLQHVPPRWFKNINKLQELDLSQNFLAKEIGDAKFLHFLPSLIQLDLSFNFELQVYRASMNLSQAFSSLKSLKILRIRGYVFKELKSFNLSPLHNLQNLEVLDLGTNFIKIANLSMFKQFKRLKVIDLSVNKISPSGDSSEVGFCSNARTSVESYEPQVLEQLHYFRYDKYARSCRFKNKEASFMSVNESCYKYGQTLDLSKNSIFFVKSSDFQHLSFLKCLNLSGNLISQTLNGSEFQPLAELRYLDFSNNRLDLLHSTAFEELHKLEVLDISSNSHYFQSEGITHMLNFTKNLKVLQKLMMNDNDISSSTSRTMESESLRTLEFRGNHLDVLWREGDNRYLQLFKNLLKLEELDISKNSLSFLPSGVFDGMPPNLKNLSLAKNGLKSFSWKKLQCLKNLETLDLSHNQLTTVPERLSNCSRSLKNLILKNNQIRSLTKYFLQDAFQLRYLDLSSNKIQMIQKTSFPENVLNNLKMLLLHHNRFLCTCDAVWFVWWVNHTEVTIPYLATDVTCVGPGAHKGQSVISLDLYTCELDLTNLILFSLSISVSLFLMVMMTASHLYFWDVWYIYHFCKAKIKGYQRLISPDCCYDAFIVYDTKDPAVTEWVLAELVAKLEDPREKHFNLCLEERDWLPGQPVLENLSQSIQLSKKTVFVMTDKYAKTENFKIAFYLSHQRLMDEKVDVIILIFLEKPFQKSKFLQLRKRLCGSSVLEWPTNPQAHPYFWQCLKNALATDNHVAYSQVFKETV
How it was run: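 Isolated human PBMCs washed in PBS, resuspended in RPMI1640 with 10% heat-inactivated FBS, pyruvate, HEPES, at 1 × 10⁶ cells/mL. Compounds as in-situ sodium salts from 10 mM aqueous stocks, 3-fold 10-point dilutions from 30 μM.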

Toll-like receptor 7 [2] = molecular target: T2, Toll-like receptor 7 (Mus musculus, UniProt P58681); assay: Agonist activity at TLR7 in Balb/c mouse splenocytes assessed as induction of IL-6 secretion in supernatant after 18 hrs; type: cell-based
T2 sequence (P58681 whole entry): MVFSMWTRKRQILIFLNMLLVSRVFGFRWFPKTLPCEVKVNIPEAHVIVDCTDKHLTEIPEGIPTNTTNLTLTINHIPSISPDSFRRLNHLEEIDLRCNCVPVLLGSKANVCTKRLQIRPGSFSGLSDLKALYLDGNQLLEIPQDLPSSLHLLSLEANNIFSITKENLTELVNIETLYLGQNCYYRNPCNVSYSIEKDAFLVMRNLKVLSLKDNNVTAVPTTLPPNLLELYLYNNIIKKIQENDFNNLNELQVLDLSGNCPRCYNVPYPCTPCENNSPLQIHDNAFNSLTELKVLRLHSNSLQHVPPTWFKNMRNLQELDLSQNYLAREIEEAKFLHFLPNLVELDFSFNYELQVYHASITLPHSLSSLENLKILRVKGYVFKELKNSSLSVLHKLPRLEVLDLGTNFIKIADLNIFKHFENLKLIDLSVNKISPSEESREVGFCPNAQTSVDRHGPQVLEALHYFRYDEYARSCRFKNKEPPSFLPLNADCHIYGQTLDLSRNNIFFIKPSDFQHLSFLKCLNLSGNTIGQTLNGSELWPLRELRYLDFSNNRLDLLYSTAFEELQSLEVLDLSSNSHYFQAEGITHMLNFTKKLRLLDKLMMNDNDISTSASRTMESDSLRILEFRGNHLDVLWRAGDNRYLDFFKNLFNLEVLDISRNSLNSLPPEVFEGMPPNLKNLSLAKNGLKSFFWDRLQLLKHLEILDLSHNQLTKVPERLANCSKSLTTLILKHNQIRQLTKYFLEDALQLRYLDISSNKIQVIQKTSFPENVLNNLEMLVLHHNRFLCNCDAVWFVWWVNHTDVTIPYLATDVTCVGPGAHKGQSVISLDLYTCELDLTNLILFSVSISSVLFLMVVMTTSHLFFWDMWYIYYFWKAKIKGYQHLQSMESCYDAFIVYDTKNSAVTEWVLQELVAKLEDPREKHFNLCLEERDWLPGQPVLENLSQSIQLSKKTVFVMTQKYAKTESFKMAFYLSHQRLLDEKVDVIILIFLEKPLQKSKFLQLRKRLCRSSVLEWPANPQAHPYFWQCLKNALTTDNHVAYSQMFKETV
How it was run: (§1)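 Spleens from female BALB/c mice (6−10 weeks), single-cell suspension, RBC lysis; 5 × 10⁵ splenocytes per well in RPMI 1640 with 10% FCS, 2-ME. Compounds as sodium salts (1 equiv NaOH) from 10 mM water stocks, 3-fold 10-point dilutions from 30 μM.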

Toll-like receptor 7 [3] = molecular target: T1, Toll-like receptor 7; assay: Agonist activity at human TLR7 expressed in HEK293 cells incubated for 6 hrs by luciferase reporter gene assay; type: cell-based
How it was run: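 HEK293 stably carrying NF-κB-firefly luciferase reporter plus human TLR7 (best resiquimod-responding clone), maintained under puromycin/blasticidin. 25 000 cells per well in DMEM with 3% FCS.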

[4] = Adsorption on alum in pH 6.5 histidine buffer assessed as compound adsorbed at 1 mg/ml incubated for 1 hr in presence of inorganic phosphate by LC-MS analysis; type: physicochemical; conditions: pH 6.5, 1 h
[5] = molecular target: T3, Toll-like receptor 7 (Mus musculus) (UniProt P58681); assay: Agonist activity at TLR7 in Balb/c mouse splenocytes assessed as induction of IL-6 secretion in supernatant after 18 hrs relative to resiquimod; type: cell-based; how it was run: as §1
T3 sequence (whole entry): T2 sequence (P58681 whole entry)

[6] = Adsorption on alum in pH 6.5 histidine buffer assessed as compound adsorbed at 1 mg/ml incubated for 1 hr by LC-MS analysis relative to control; type: physicochemical; conditions: pH 6.5, 1 h
How it was run: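 Compound dissolved in endotoxin-free water, then combined with Alhydrogel alum suspension and 100 mM histidine pH 6.5 stock; final 1 mg/mL compound, 3 mg/mL alum in 10 mM histidine, gently agitated 1 h at room temperature. Aliquot centrifuged 13 000 rpm 10 min; supernatant analysed by LCMS against nonadsorbed reference to give unbound fraction, bound fraction derived indirectly.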

[7] = Aqueous solubility of compound in pH 1.5 to 10 solution by potentiometric titration method; type: physicochemical; conditions: buffer
How it was run: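 About 2 mg solid titrated potentiometrically from pH 10 to pH 1.5 on Sirius T3 after pKa determination with MeOH cosolvent; intrinsic solubility calculated from pKa shift on precipitation (Noyes−Whitney), solubility−pH profile extrapolated by Henderson−Hasselbalch.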

Cc1cc(OCCOCCOCCC(F)(F)P(=O)(O)O)ccc1CCc1cnc2c(N)nc3cc(CCC(=O)O)ccc3c2c1
EC50 (Toll-like receptor 7 [1]): 2100 nM | EC50 (Toll-like receptor 7 [2]): 1200 nM | EC50 (Toll-like receptor 7 [3]): 39 nM | Activity [4]: Not Active | %max [5]: 80% | Activity [6]: 97%

Cc1ccc2c(c1)nc(N)c1ncc(CCc3ccc(OCCCP(=O)(O)O)cc3C)cc12
EC50 (Toll-like receptor 7 [1]): 30000 nM | EC50 (Toll-like receptor 7 [2]): 1100 nM | EC50 (Toll-like receptor 7 [3]): 230 nM | %max [5]: 98% | Activity [6]: ND(Insoluble)

Cc1cc(OCCOCCOCCP(=O)(O)O)ccc1CCc1cnc2c(N)nc3cc(CCC(=O)O)ccc3c2c1
EC50 (Toll-like receptor 7 [1]): 490 nM | EC50 (Toll-like receptor 7 [2]): 190 nM | EC50 (Toll-like receptor 7 [3]): 350 nM | Activity [4]: Not Active | %max [5]: 140% | Activity [6]: 97% | solubility [7]: soluble

Cc1cc(OCCCC(F)(F)P(=O)(O)O)ccc1CCc1cnc2c(N)nc3cc(CCC(=O)O)ccc3c2c1
EC50 (Toll-like receptor 7 [1]): 360 nM | EC50 (Toll-like receptor 7 [2]): 2400 nM | EC50 (Toll-like receptor 7 [3]): 240 nM | Activity [4]: Not Active | %max [5]: 74% | Activity [6]: 95%

Cc1ccc2c(c1)nc(N)c1ncc(CCc3ccc(OCCOCCOCCC(F)(F)P(=O)(O)O)cc3C)cc12
EC50 (Toll-like receptor 7 [1]): 980 nM | EC50 (Toll-like receptor 7 [2]): 810 nM | EC50 (Toll-like receptor 7 [3]): 1200 nM | Activity [4]: Not Active | %max [5]: 100% | Activity [6]: 98% | solubility [7]: soluble
